Experimental data as given in ChEMBL document CHEMBL1909636, “Evaluation of the antiproliferative activity of diterpene isonitriles from the sponge Pseudoaxinella flava in apoptosis-sensitive and apoptosis-resistant cancer cell lines” (2011).
Activity calls are given as the source filed them. No cut-off for these calls is given here.

Columns and labels:
PC-3 [1] = experiment: Induction of apoptosis in human PC3 cells assessed as vacuolization after 72 hrs at IC50 by quantitative video microscopy analysis; type: functional, cell-based
PC-3 [2] = experiment: Growth inhibition of human PC3 cells after 72 hrs by MTT colorimetric assay; type: functional; settings: PC-3, 72 h
How it was run: (§1)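 Cells were exposed to the compound over a range of concentrations for three days (72 h) and growth was read by MTT colorimetric assay. IC50 is the concentration that reduces global growth of the cell population by 50%.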

PC-3 [3] = experiment: Cytotoxicity against human PC3 cells assessed as cell death at IC50 by quantitative video microscopy analysis; type: functional, cell-based
How it was run: (§2)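 PC3 cells were treated for 72 h at a single concentration taken from the 72 h MTT growth assay and followed by computer-assisted phase-contrast videomicroscopy. Dead cells were scored as rounded and refringent, and cytostatic action was distinguished as inhibited proliferation without cell death. Morphology was examined at ×100 and, for high-magnification views, ×500.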

[4] = Growth inhibition of human Hs683 cells after 72 hrs by MTT colorimetric assay; type: functional; settings: Hs 683, 72 h; how it was run: as §1
SK-MEL-28 = experiment: Growth inhibition of human SK-MEL-28 cells after 72 hrs by MTT colorimetric assay; type: functional; settings: SK-MEL-28, 72 h; how it was run: as §1
LoVo = experiment: Growth inhibition of human LoVo cells after 72 hrs by MTT colorimetric assay; type: functional; how it was run: as §1
PC-3 [5] = experiment: Cytostatic activity in human PC3 cells at IC50 by quantitative video microscopy analysis; type: functional, cell-based; how it was run: as §2
A549 = experiment: Growth inhibition of human A549 cells after 72 hrs by MTT colorimetric assay; type: functional; settings: A549, 72 h; how it was run: as §1
[6] = Growth inhibition of human U373 cells after 72 hrs by MTT colorimetric assay; type: functional, U-373MG ATCC; settings: U373 MG; how it was run: as §1

[C-]#[N+][C@@]1(C)CC[C@H]2[C@H]3[C@@H](C(=C)CC[C@H]31)[C@H](C=C(C)C)C[C@@H]2C
Activity (PC-3 [1]): Active
GI50 (PC-3 [2]): 7 µM
Activity (PC-3 [3]): Active

[C-]#[N+][C@@]1(C)CC[C@H]2[C@H]3[C@@H](C(=C)CC[C@H]31)[C@H](CC(=C)C)C[C@@H]2C
GI50 (PC-3 [2]): 7 µM
Activity (PC-3 [3]): Active

[C-]#[N+]C(C)(C)C[C@@H]1C[C@H](C)[C@H]2CC[C@H](C)[C@@]3([N+]#[C-])CCC(=C)[C@@H]1[C@H]23 [DIISOCYANOAMPHILECTENE]
GI50 [4]: 50 µM
GI50 (SK-MEL-28): 6 µM
GI50 (LoVo): 3 µM
Activity (PC-3 [5]): Active
GI50 (A549): 42 µM
GI50 [6]: 25 µM
GI50 (PC-3 [2]): 1 µM

[C-]#[N+]C(C)(C)C[C@@H]1C[C@H](C)[C@H]2CC[C@](C)([N+]#[C-])[C@@H]3CCC(=C)[C@@H]1[C@H]23
GI50 [4]: 4 µM
GI50 (SK-MEL-28): 32 µM
GI50 (LoVo): 3 µM
Activity (PC-3 [5]): Active
GI50 (A549): 16 µM
GI50 [6]: 10 µM
GI50 (PC-3 [2]): 3 µM
